Reference: publication PMC4839537 (Biochemical pharmacology, 2016)
Numbered stars: 1 amine (or outer) side, 2 acyl side, 3 side chain; on linkers, the order of the positions; unused ones are H or OH. Bridge positions count the residues as written; N and C are the ends. Square brackets hold non-standard residues; d marks the D form. Peptide text beside a SMILES is read from it. * marks the point of attachment. Leu(3R-OH,Nα-propionyl) = CCC(=O)N[C@H](C(=O)*)[C@H](O)C(C)C; X2 = CC(=O)NC(C(=O)OC(C(C)C)C(N[*:1])C(=O)[*:2])C(O)C(C)C; X1 = CC(C)[C@@H](O[*:3])[C@H](N[*:1])C(=O)[*:2]; NMeT = CN[CH](C(=O)O)[CH](C)O; dPhLac = O=C(O)[C@H](O)Cc1ccccc1; PhLac = O=C(O)[CH](O)Cc1ccccc1; NMeA = CN[CH](C)C(=O)O; NMeDha = C=C(NC)C(=O)O

Legend:
[1] = tested on: Gα15; details: cited from earlier work
[2] = tested on: Gβγ; details: 10 μM, 5 min pretreatment; compared with PTX 50 ng/ml for 6 h; cited from earlier work
[3] = tested on: Gαq; details: cited from earlier work
[4] = tested on: Gαq; details: 10 μM, 5 min pretreatment; cited from earlier work
[5] = molecular target: recombinant human A2BAR (Gαs) (Homo sapiens, UniProt P29275); assay type: cell-based
[6] = molecular target: M2 muscarinic receptor (Homo sapiens, UniProt P08172); assay type: cell-based
[7] = molecular target: Gi-coupled A1AR (Homo sapiens, UniProt P30542); assay type: cell-based
[8] = molecular target: Gi-coupled P2Y12R (Homo sapiens, UniProt Q9H244); assay type: cell-based
[9] = tested on: Gα16; details: 1 μM; cited from earlier work
[10] = molecular target: M2 muscarinic receptor (Gi-coupled) (Homo sapiens, UniProt P08172); assay type: cell-based
[11] = tested on: Gαi subunits; details: cited from earlier work
[12] = tested on: ERK1/2 activation; experiment: ERK1/2 activation mediated through various GPCRs; assay type: cell-based
Method in brief: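 CHO (A1AR, M2, M3) or 1321N1 (P2Y1R) cells were seeded at 30,000 cells/100 μl and serum-starved overnight after attachment. Pretreatment was test compound or GO6983 (10 μM) for 30 min, or pertussis toxin (200 ng/ml) overnight. Agonists in Hank's buffered salt solution were applied for 5 min. Cells were lysed and p-ERK1/2 (Thr202/Tyr204) was read by AlphaScreen SureFire.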

[13] = molecular target: A1AR (Homo sapiens, UniProt P30542); assay type: cell-based
[14] = molecular target: endogenous A1AR (Mesocricetus auratus, UniProt A0A1U8BVR4); assay type: cell-based, Syrian hamster
[15] = molecular target: recombinant human M3 muscarinic receptor (Gαq) (Homo sapiens, UniProt P20309); assay type: cell-based
[16] = molecular target: Gαq-coupled P2Y1R (Homo sapiens, UniProt P47900); experiment: Akt1/2/3 phosphorylation in 1321N1 cells expressing the P2Y1R; assay type: cell-based; details: UBO-QIC 100 nM
Method in brief: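 1321N1 astrocytoma cells expressing human P2Y1R were seeded at 30,000 cells/100 μl in complete medium. After attachment they were serum-starved overnight, pretreated with test compound (100 nM) for 30 min, then given agonist in Hank's buffered salt solution for 20 min. Lysed cells were assayed for p-Akt1/2/3 (Ser473) by AlphaScreen SureFire. Mean ± SEM of 3 independent experiments in duplicate.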

[17] = tested on: platelet aggregation; details: cited from earlier work
[18] = molecular target: P2Y1R (Gq-coupled) (Homo sapiens, UniProt P47900); assay type: cell-based
[19] = tested on: Gαq-coupled T1R1/T1R3 heterodimeric taste receptor; details: MIN6 cells; cited from earlier work
[20] = molecular target: human A1AR (Gi-coupled) (Homo sapiens, UniProt P30542); assay type: cell-based
[21] = molecular target: P2Y1R (Homo sapiens, UniProt P47900); assay type: cell-based
[22] = molecular target: P2Y12R (Gi-coupled) (Homo sapiens, UniProt Q9H244); assay type: cell-based
[23] = molecular target: endogenous human P2Y1R (Homo sapiens, UniProt P47900); assay type: cell-based
[24] = molecular target: recombinant human A2AAR (Homo sapiens, UniProt P29274); experiment: CGS21680-induced cAMP accumulation in CHO cells expressing the A2AAR; assay type: cell-based; details: data not shown
Method in brief: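 CHO cells stably expressing human A2AAR were grown in DMEM with 10% FBS, penicillin/streptomycin and glutamine, then plated in 96-well plates overnight. Cells were pretreated with test compound (300 nM) for 30 min or with pertussis toxin (200 ng/ml) overnight. Agonist was then added with rolipram (10 μM). Supernatant was removed, cells were lysed in 0.3% Tween-20, and cAMP was measured by AlphaScreen.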

[25] = cited from earlier work
[26] = molecular target: M3 muscarinic receptor (Homo sapiens, UniProt P20309); assay type: cell-based
Sequence of M3 muscarinic receptor (P20309 whole entry): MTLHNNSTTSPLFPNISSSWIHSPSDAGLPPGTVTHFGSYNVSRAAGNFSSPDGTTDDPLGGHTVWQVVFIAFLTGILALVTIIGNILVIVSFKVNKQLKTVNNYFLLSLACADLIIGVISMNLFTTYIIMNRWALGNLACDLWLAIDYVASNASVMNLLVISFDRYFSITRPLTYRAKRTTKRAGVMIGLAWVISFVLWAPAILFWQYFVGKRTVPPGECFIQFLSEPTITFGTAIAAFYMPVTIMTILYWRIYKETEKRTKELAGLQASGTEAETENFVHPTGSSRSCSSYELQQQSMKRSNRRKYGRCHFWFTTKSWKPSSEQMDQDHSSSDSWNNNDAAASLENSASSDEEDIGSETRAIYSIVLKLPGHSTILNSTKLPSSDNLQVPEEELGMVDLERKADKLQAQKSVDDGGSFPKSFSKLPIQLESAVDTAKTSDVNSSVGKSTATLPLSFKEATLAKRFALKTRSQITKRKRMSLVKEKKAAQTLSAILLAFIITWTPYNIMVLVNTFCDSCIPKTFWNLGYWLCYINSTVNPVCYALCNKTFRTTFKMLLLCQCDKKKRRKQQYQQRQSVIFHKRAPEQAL

Sequence of M2 muscarinic receptor (Gi-coupled) (P08172 whole entry): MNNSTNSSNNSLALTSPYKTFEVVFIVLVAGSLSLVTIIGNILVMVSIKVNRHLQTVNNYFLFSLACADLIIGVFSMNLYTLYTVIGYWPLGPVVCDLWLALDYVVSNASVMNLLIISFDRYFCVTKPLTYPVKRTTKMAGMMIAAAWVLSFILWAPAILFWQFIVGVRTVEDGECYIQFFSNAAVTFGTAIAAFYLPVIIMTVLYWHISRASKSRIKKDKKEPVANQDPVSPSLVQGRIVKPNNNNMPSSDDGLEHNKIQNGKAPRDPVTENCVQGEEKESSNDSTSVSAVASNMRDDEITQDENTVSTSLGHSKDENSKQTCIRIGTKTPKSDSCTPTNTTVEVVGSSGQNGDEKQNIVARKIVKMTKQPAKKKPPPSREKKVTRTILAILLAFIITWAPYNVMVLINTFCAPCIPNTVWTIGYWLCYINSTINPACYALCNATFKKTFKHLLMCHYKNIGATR
Sequence of Gi-coupled P2Y12R (Q9H244 whole entry): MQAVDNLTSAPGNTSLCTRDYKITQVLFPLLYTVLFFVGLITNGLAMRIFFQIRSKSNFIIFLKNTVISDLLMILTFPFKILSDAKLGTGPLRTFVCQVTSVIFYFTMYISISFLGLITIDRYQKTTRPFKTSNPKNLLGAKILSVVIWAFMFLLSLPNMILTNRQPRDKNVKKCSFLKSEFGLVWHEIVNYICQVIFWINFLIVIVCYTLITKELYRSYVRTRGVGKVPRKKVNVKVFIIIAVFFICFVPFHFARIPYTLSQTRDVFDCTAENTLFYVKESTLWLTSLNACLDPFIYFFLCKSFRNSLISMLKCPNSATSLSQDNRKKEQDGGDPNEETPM
Sequence of P2Y12R (Gi-coupled) (Q9H244 whole entry): as above
Sequence of human A1AR (Gi-coupled) (P30542 whole entry): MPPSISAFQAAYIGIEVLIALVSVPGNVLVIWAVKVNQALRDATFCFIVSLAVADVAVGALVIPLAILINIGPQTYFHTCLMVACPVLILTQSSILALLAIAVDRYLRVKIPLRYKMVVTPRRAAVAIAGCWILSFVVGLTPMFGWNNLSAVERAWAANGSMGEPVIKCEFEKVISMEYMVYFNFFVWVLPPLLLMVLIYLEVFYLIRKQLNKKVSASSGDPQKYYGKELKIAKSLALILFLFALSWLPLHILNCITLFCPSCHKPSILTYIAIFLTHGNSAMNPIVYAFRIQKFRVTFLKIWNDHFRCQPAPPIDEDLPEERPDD
Sequence of P2Y1R (Gq-coupled) (P47900 whole entry): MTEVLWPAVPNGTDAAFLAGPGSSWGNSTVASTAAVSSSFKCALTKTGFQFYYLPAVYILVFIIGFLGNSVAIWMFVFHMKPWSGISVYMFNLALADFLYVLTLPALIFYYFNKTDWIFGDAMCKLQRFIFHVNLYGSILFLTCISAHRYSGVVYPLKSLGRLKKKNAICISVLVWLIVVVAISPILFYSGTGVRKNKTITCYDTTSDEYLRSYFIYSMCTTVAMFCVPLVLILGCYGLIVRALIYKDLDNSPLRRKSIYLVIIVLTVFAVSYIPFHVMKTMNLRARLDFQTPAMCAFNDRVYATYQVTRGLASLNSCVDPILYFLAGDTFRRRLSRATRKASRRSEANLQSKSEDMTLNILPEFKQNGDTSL
Sequence of P2Y1R (P47900 whole entry): as above
Sequence of M2 muscarinic receptor (P08172 whole entry): as the sequence (P08172 whole entry) above
Sequence of recombinant human A2AAR (P29274 whole entry): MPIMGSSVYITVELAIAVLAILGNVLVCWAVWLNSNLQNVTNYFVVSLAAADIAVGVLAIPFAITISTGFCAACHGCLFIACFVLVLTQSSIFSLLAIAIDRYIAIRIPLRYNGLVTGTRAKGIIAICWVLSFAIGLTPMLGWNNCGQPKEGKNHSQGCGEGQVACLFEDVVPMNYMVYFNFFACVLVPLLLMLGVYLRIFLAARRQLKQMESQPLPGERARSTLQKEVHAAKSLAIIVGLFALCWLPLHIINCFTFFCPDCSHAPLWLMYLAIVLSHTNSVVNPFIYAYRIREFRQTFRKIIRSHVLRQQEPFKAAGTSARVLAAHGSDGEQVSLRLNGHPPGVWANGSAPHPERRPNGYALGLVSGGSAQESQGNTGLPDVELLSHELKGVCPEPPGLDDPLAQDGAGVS
Sequence of recombinant human M3 muscarinic receptor (Gαq) (P20309 whole entry): as the sequence (P20309 whole entry) above
Sequence of recombinant human A2BAR (Gαs) (P29275 whole entry): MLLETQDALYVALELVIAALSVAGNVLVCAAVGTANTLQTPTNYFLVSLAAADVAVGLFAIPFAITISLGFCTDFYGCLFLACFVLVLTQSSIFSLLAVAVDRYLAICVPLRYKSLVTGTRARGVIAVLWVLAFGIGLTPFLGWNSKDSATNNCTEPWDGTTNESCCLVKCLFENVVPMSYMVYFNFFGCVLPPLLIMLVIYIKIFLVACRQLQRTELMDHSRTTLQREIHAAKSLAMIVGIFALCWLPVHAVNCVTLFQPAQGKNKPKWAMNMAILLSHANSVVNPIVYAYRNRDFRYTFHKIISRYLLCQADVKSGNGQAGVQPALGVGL
Sequence of Gi-coupled A1AR (P30542 whole entry): as the sequence (P30542 whole entry) above
Sequence of A1AR (P30542 whole entry): as above
Sequence of Gαq-coupled P2Y1R (P47900 whole entry): as the sequence (P47900 whole entry) above
Sequence of endogenous human P2Y1R (P47900 whole entry): as above
Sequence of endogenous A1AR (A0A1U8BVR4 1-326): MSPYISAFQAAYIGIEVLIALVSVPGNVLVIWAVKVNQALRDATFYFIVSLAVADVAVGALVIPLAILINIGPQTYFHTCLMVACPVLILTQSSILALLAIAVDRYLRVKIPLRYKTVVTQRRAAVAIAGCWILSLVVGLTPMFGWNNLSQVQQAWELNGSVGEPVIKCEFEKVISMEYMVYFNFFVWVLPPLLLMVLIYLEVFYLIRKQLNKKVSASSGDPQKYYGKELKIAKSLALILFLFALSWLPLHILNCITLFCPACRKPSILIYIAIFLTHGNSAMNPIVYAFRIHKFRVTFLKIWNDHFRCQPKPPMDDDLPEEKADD

## C=C1C(=O)NC(C)C(=O)N(C)C(C)C(=O)NC(C(OC(=O)C(NC(C)=O)C(O)C(C)C)C(C)C)C(=O)N(C)C(C(C)OC)C(=O)OC(C)C(NC(C)=O)C(=O)OC(Cc2ccccc2)C(=O)N1C (stereo not drawn) [YM-254890] (Ac-T[PhLac][NMeDha]A[NMeA][X2][NMeT](Me); ester 1-C; configuration not given here)
[1]
  Effect on Gα15-mediated Ca2+ release: only a small effect
[2]
  Inhibition of fMLP-induced Ca2+ mobilization: to a lesser extent than pertussis toxin
[3]
  Effect on release of GDP from Gαq: inhibits the release of GDP from Gαq
[4]
  Inhibition of UTP-mediated Ca2+ release: much larger inhibition

## C=C1C(=O)N[C@@H](C)C(=O)N(C)[C@@H](C)C(=O)N[C@@H]([C@H](OC(=O)[C@@H](NC(=O)CC)[C@H](O)C(C)C)C(C)C)C(=O)N(C)[C@@H]([C@@H](C)OC)C(=O)O[C@H](C(C)C)[C@H](NC(C)=O)C(=O)O[C@H](Cc2ccccc2)C(=O)N1C [UBO-QIC, L-threonine, (3R)-N-acetyl-3-hydroxy-L-leucyl-(αR)-α-hydroxybenzenepropanoyl-2,3-didehydro-N-methylalanyl-L-alanyl-N-methyl-L-alanyl-(3R)-3-[[(2S,3R)-3-hydroxy-4-methyl-1-oxo-2-[(1-oxopropyl)amino]pentyl]oxy]-L-leucyl-N,O-dimethyl-, (7→1)-lactone] (Ac-[X1][dPhLac][NMeDha]A[NMeA][X1](Leu(3R-OH,Nα-propionyl))[NMeT](Me); ester 1-C)
[5]
  Effect of inhibitor on NECA-induced cAMP accumulation: did not show any effect
[6]
  Block of the maximal agonist effect in ERK1/2 phosphorylation: ≤ 30%
[7]
  Effect on Akt1/2/3 activity: no effect
[8]
  Effect on Akt1/2/3 activity: no effect
  Effect on the maximum effect of 2MeSADP-stimulated Akt activity: modest but significant inhibition
[9]
  Effect on Gα16: could inhibit Gα16
[10]
  Effect on agonist effects (calcium): completely blocked
  Effect on calcium responses: completely blocked
[11]
  Effect on phosphorylation of protein kinase B (Akt): no effect
[12]; UBO-QIC 10 nM, initial experiment
  Effect on ERK1/2 activation: little if any effect
[12]; in all cases (P2Y1, A1AR, M2, M3)
  Effect on agonist concentration-response curves, ERK1/2: somewhat non-parallel right shift
[13]
  Block of the maximal agonist effect in ERK1/2 phosphorylation: ≤ 30%
[14]
  Effect on CPA-induced intracellular calcium mobilization: completely blocked
[15]
  Effect of inhibitor on carbachol-induced Ca2+ transients: completely blocked
[16]
  Effect on 2MeSADP-induced Akt1/2/3 phosphorylation: completely inhibited
[17]
  Effect on platelet aggregation: inhibit platelet aggregation
[18]
  Effect on agonist effects (calcium): completely blocked
  Effect on calcium responses: completely blocked
[19]
  Effect on ERK1/2 stimulation: only partially reduced
[20]
  Effect on agonist effects (calcium): completely blocked
  Effect on calcium responses: completely blocked
[21]
  Block of the maximal agonist effect in ERK1/2 phosphorylation: ≤ 30%
[22]
  Effect on agonist effects (calcium): completely blocked
  Effect on calcium responses: completely blocked
[23]
  Effect on MRS2365-mediated calcium transients: antagonizes
[24]
  Effect on CGS21680-induced cAMP accumulation: did not affect
[25]
  Effect on blood pressure: decrease blood pressure

## COc1ccc2c(c1)c(C1=C(c3c[nH]c4ccccc34)C(=O)NC1=O)cn2CCCN(C)C [GO6983, 3-[1-[3-(dimethylamino)propyl]-5-methoxy-1H-indol-3-yl]-4-(1H-indol-3-yl)-1H-pyrrole-2,5-dione]
[21]
  Effect on ERK1/2 phosphorylation: completely blocked
[26]
  Effect on ERK1/2 phosphorylation: completely blocked
